This is a sample that favours compounds with a hit; in the whole collection about 1.4% have one here.
PLCg1 inh: inhibitors of human phospholipase C gamma1. purified PLC-gamma1, fluorogenic substrate, fluorescence. inhibition, % at 12.2 µM. hit rate 0.84% among 370,000
PLCb3 inh: PLC-beta3 (human) inhibition, primary screen; inhibition, % at 12.2 µM; Q01970; AID 720704; hit rate 0.18% among 370,000; Purified PLC-beta3, fluorogenic substrate, fluorescence; in the data active = inhibition above about 11%;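 also: 0% = median of compound wells on plate and 100% = full blocker control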
Target sequence (Q01970 whole entry, looked up): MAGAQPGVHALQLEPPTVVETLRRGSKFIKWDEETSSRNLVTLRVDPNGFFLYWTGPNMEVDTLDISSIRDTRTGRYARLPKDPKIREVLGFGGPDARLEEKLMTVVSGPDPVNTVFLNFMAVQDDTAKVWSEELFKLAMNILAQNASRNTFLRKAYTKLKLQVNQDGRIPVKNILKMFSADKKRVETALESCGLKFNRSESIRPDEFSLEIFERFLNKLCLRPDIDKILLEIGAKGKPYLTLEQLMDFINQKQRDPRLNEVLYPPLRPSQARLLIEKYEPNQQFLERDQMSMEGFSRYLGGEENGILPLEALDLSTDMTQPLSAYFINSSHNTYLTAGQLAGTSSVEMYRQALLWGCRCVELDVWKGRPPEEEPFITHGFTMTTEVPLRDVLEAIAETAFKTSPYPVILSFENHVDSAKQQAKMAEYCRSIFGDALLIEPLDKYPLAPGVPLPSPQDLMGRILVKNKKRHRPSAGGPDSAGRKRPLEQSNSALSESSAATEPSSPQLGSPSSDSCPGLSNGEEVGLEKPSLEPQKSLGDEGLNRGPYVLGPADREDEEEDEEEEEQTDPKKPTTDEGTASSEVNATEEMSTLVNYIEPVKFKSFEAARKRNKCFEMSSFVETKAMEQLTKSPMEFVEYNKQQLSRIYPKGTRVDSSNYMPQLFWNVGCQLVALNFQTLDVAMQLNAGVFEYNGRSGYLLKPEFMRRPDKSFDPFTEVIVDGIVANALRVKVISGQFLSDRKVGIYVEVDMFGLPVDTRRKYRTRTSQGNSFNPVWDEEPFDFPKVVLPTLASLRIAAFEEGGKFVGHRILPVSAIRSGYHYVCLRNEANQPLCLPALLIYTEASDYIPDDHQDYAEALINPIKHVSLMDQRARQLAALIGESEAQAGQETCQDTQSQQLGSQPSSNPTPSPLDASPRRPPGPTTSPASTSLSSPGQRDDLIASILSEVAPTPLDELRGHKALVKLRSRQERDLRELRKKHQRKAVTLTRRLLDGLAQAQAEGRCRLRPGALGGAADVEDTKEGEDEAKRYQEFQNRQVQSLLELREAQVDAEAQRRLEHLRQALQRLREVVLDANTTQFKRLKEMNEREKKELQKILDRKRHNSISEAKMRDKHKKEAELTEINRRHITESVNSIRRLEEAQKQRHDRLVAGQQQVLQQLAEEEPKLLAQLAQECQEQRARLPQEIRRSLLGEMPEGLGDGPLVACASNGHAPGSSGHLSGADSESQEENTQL
Tn7 DDE FP: DD(E)-Tn7 binding inhibition, primary FP screen | FP displacement of FITC-Tn7 peptide from fibrin DD(E); 0% = median of compound wells per plate | inhibition, % at 8.3 µM | hit rate 0.13% among 370,000;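 active = inhibition above the mean of compounds falling within the control limits plus 3 SD of them, cut at about 14% in these data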;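 also: 0% = plate median of compound wells and 100% = 10 µM Aha-Tn7 peptide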
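Test system: human clot-derived fibrin DD(E) complex / Quantity: 2 µM final DD(E) protein / Incubation: 10 min plus 3 h, room temperature / Measured by: fluorescence polarization / Benchmarks: high control of 10 µM Aha-Tn7 peptide / Replicates: singlicate testing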
Tn6 DDE FP: DD(E)-Tn6 binding inhibition, primary FP screen; inhibition, % at 8.3 µM; AID 720509; hit rate 0.21% among 370,000; Fibrin DD(E) TRITC-Tn6 fluorescence polarization displacement;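 active = inhibition above a per-campaign cutoff: mean of compounds within control limits plus 3 SD, cut at about 15% in these data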;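 also: 0% = median of all compound wells on the plate and 100% = blocking peptide control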
DNA FID counter: fluorescent intercalator displacement, NS3 helicase counter-screen. DNA fluorescent intercalator displacement, fluorescence. inhibition, % at 7.9 µM. hit rate 0.17% among 290,000. AID 1845; in the data active = inhibition above about 37%;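 also: 0% = vehicle and 100% = reference compound; higher means more ethidium bromide displaced from hairpin DNA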
PLCgamma1 ctr: inhibits human PLC-gamma1 in PLC-beta3 counter-screen; shares compounds with PLCg1 inh; purified PLC-gamma1, fluorogenic substrate, fluorescence; inhibition, % at 12.3 µM; hit rate 3.1% among 3,300; AID 743258
PLCb3 confirm: human PLC-beta3 inhibition, confirmation | shares compounds with PLCg1 inh | purified PLC-beta3, fluorogenic substrate fluorescence | inhibition, % at 12.3 µM | hit rate 1% among 3,300 | AID 743261; in the data active = inhibition above about 11%
* marks the source's active call; other numbers are inactive results. Rule as the data show it, unless noted: active = inhibition above about 9.5%; inactive = the rest.

Screening O=C(NNC(=O)c1cccc2ccccc12)c1ccc(F)cc1 returned PLCg1 inh 4, PLCb3 inh 17*, Tn7 DDE FP -1, Tn6 DDE FP -5, PLCgamma1 ctr 5 and PLCb3 confirm 3.
For O=C(COC(=O)c1cc(-c2cccs2)nn1-c1ccccc1)Nc1cccc([N+](=O)[O-])c1 the results were PLCg1 inh 1, PLCb3 inh -2, Tn7 DDE FP -3, Tn6 DDE FP -2 and DNA FID counter -1.
COCCNC(=O)/C(C#N)=C/c1ccc(-c2ccc(S(=O)(=O)N3CCOCC3)cc2)o1 was read as PLCg1 inh -28, PLCb3 inh -33, Tn7 DDE FP -8, Tn6 DDE FP -8 and DNA FID counter -14.
For CN(C)C(CNC(=O)/C=C/c1cccc(Cl)c1)c1ccccc1 (configuration not stated) the results were PLCg1 inh 2, PLCb3 inh 1, Tn7 DDE FP -2, Tn6 DDE FP 3 and DNA FID counter 8.
Screening COc1ccccc1NC(=O)Cn1nnc2sc3c(c2c1=O)CC(C)(C)OC3 returned PLCg1 inh 2, PLCb3 inh -4, Tn7 DDE FP -5, Tn6 DDE FP 2 and DNA FID counter -9.
CCCCn1c(=O)n(CC(=O)Nc2ccc(OC)c(Cl)c2)c(=O)c2c1nc(CO)n2CCC was read as PLCg1 inh 9.7*, PLCb3 inh 6, Tn7 DDE FP 1, Tn6 DDE FP -1, DNA FID counter -23, PLCgamma1 ctr 13* and PLCb3 confirm 7.
`COc1ccccc1N(CC(=O)Nc1ccccc1C(=O)NC(C)C)S(C)(=O)=O` gave PLCg1 inh 2, PLCb3 inh 2, Tn7 DDE FP -2, Tn6 DDE FP 4 and DNA FID counter -7.
`CCOC(=O)Cn1c(=NC(=O)C(C)C)sc2c(C)cc(C)cc21` gave PLCg1 inh 1, PLCb3 inh -11, Tn7 DDE FP 1, Tn6 DDE FP -1 and DNA FID counter -10.
For COc1ccc(CNc2nc(NCc3ccc(OC)cc3)c3[nH]cnc3n2)cc1 the results were PLCg1 inh 12*, PLCb3 inh 9, Tn7 DDE FP 4, Tn6 DDE FP 1, PLCgamma1 ctr 0 and PLCb3 confirm -2.
Screening C[C@H]1CCC[C@]2(O[C@@H](CCO)C[C@@H](O)[C@@H]2O)O1 returned PLCg1 inh 9.9*, PLCb3 inh 7, Tn7 DDE FP 0, Tn6 DDE FP -4, PLCgamma1 ctr -5 and PLCb3 confirm 2.
`COC(=O)c1sc(S(=O)(=O)N2CCN(c3ccc(OC)cc3)CC2)c(C(=O)OC)c1C` gave PLCg1 inh -2, PLCb3 inh 5, Tn7 DDE FP -2, Tn6 DDE FP -5 and DNA FID counter -6.
For COc1cccc(CNC(=O)C2CCN(Cc3cnn(-c4ccccc4)c3-n3cccc3)CC2)c1 the results were PLCg1 inh 9.7*, PLCb3 inh 5, Tn7 DDE FP -2, Tn6 DDE FP -2, DNA FID counter 23, PLCgamma1 ctr 2 and PLCb3 confirm -1.
Screening CCOc1ccc2nc(SCC(=O)NCc3ccc4c(c3)OCO4)[nH]c2c1 returned PLCg1 inh 13*, PLCb3 inh 6, Tn7 DDE FP 6, Tn6 DDE FP -1, DNA FID counter -2, PLCgamma1 ctr 0 and PLCb3 confirm -19.
For CCCc1n[nH]c2c1C(=O)CC(C)(C)C2 the results were PLCg1 inh 11*, PLCb3 inh 8, Tn7 DDE FP -4, Tn6 DDE FP -7, DNA FID counter -3, PLCgamma1 ctr -3 and PLCb3 confirm -1.
Screening CCOc1ccc(NC2=C(Cl)C(=O)N(Cc3ccccc3)C2=O)cc1 returned PLCg1 inh 11*, PLCb3 inh 0, Tn7 DDE FP -7, Tn6 DDE FP -6, DNA FID counter -2, PLCgamma1 ctr -1 and PLCb3 confirm 1.
For Cc1ccc[n+](-c2nc3ccccc3nc2[N-]S(=O)(=O)c2ccccc2)c1 the results were PLCg1 inh -1, PLCb3 inh -8, Tn7 DDE FP 2, Tn6 DDE FP 5 and DNA FID counter -7.
`Cc1cccc(Cn2cc(CN3CC(N(C)CCOC(=O)c4cc(C)cc(C)c4)CS3(=O)=O)nn2)c1` (configuration not stated) gave PLCg1 inh 1, PLCb3 inh 3, Tn7 DDE FP -2 and Tn6 DDE FP -5.
For CC(=O)N1CCc2cc(S(=O)(=O)NC(C(=O)Nc3ccc4c(c3)OCCO4)C(C)C)ccc21 (configuration not stated) the results were PLCg1 inh 11*, PLCb3 inh 3, Tn7 DDE FP 1, Tn6 DDE FP 0, DNA FID counter -5, PLCgamma1 ctr 3 and PLCb3 confirm 5.
`COc1ccc(NS(=O)(=O)c2cccc(C(=O)NCCCn3ccnc3)c2)cc1` gave PLCg1 inh 11*, PLCb3 inh 3, Tn7 DDE FP -3, Tn6 DDE FP 0, PLCgamma1 ctr -4 and PLCb3 confirm -7.
`Cc1[nH]c(=O)[nH]c(=O)c1Sc1ccccc1[N+](=O)[O-]` gave PLCg1 inh 12*, PLCb3 inh 2, Tn7 DDE FP -10, Tn6 DDE FP 5, DNA FID counter -7, PLCgamma1 ctr -3 and PLCb3 confirm -1.
For CC(=O)c1ccc(N2CCC(c3cc(-c4ccc(Cl)cc4Cl)n[nH]3)CC2)c([N+](=O)[O-])c1 the results were PLCg1 inh 15*, PLCb3 inh 1, Tn7 DDE FP -6, Tn6 DDE FP -5, DNA FID counter -4, PLCgamma1 ctr 6 and PLCb3 confirm 6.
Cc1c(C(=O)NCc2cccnc2)sc2ncn(CC(=O)N3CCCCC3C)c(=O)c12 (configuration not stated) was read as PLCg1 inh 11*, PLCb3 inh 3, Tn7 DDE FP -4, Tn6 DDE FP -3, DNA FID counter -15, PLCgamma1 ctr -6 and PLCb3 confirm -4.
Screening O=C(Nc1nnc(-c2ccccc2)s1)c1ccc(Cl)c(S(=O)(=O)N2CCOCC2)c1 returned DNA FID counter 1.
`CC(C)C(C)NC(=O)COC(=O)C1CCN(S(=O)(=O)c2ccc3c(c2)OCCO3)CC1` (configuration not stated) gave PLCg1 inh 11*, PLCb3 inh -2, Tn7 DDE FP -1, Tn6 DDE FP -13, PLCgamma1 ctr -6 and PLCb3 confirm -1.
For COC(=O)C1CCN(C(=O)NC(C)(C)C)CC1 the results were PLCg1 inh 1, PLCb3 inh 6, Tn7 DDE FP 6, Tn6 DDE FP -12 and DNA FID counter -2.

Screening results from PubChem BioAssay.
